Test results published in ChEMBL document CHEMBL1123659, “2-Phenylindoles. Effect of N-benzylation on estrogen receptor affinity, estrogenic properties, and mammary tumor inhibiting activity” (J Med Chem, 1987).
Values joined by “and” are separate entries in the source; they are usually repeats but may differ in a detail not shown here. Equal entries are not always repeated. Each block holds one molecule with its values, some of them ahead of it.

Columns and labels:
[1] = target: T1, Estrogen receptor (Mus musculus) (UniProt O08537+P19785); assay: Anti-estrogenic activity as Uterus dry weight (mg)/body weight (g) *100 in mice at 75 ug; format: functional, tissue-based
T1 sequence (O08537 whole entry, looked up): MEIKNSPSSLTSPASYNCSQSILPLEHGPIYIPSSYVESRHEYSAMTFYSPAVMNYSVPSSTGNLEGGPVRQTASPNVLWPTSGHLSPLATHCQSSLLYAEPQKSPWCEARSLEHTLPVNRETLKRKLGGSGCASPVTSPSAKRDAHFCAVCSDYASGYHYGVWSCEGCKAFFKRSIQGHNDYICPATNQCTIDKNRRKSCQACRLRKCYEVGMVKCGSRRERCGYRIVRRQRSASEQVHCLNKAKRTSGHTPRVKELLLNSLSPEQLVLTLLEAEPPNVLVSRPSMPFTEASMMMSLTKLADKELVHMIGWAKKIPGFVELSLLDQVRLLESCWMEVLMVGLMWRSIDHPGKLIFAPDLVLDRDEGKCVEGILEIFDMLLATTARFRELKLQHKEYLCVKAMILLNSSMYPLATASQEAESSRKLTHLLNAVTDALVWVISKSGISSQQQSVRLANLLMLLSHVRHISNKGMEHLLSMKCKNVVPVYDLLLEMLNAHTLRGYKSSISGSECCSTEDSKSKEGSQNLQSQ
T1 sequence (P19785 whole entry, looked up): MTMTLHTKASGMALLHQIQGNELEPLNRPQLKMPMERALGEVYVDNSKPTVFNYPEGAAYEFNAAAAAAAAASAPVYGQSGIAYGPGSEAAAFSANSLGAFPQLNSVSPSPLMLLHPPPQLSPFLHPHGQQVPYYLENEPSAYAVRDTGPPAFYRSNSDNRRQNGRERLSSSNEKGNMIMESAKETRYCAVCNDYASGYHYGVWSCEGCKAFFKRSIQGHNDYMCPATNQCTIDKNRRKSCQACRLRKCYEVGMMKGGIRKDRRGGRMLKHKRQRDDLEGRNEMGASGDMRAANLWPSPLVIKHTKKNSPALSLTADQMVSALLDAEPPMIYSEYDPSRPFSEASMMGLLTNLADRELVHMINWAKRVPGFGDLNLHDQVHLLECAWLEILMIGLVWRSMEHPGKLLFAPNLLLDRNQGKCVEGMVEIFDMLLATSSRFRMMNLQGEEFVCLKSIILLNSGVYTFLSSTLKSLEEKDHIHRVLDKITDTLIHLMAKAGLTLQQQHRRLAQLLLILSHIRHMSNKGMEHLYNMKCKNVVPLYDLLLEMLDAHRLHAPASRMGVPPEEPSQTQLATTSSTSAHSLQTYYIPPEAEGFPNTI
Outline: (§1)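 Immature mice, sc injection on three consecutive days of test compound together with a standard 0.4 µg estrone per animal and day. Dose per animal. Control animals got vehicle. Killed 24 h after the last injection. Uteri Bouin-fixed, cleaned, washed in alcoholic LiCl, dried at 100 °C for 24 h and weighed. Read-out is uterine dry weight (mg)/body weight (g) ×100, mean of 10 animals ± SD.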

[2] = target: T1, Estrogen receptor (Mus musculus); assay: Anti-estrogenic activity as Uterus dry weight (mg)/body weight (g) *100 in mice at 25 ug; format: functional, tissue-based; outline: as §1
[3] = target: T1, Estrogen receptor (Mus musculus); assay: Estrogenic activity as Uterus dry weight (mg)/body weight (g) *100 in mice at 5 ug
[4] = target: T1, Estrogen receptor (Mus musculus); assay: Anti-estrogenic activity as Uterus dry weight (mg)/body weight (g) *100 in mice at 625 ug; format: functional, tissue-based; outline: as §1
[5] = target: T1, Estrogen receptor (Mus musculus); assay: Estrogenic activity as Uterus dry weight (mg)/body weight (g) *100 in mice at 625 ug
[6] = target: T1, Estrogen receptor (Mus musculus); assay: Estrogenic activity as Uterus dry weight (mg)/body weight (g) *100 in mice at 25 ug
[7] = target: T1, Estrogen receptor (Mus musculus); assay: Anti-estrogenic activity as Uterus dry weight (mg)/body weight (g) *100 in mice at 250 ug; format: functional, tissue-based; outline: as §1
[8] = target: T1, Estrogen receptor (Mus musculus); assay: (§2) Estrogenic activity as Uterus dry weight (mg)/body weight (g) *100 in mice with 0.4 ug estrone; format: functional, tissue-based
Outline: (§3)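 Immature mice given 0.4 µg estrone per animal sc on three consecutive days. Control animals got vehicle. Killed 24 h after the last injection. Uteri fixed in Bouin, dried at 100 °C for 24 h and weighed. Result expressed as uterine dry weight (mg)/body weight (g) ×100, mean of 10 animals ± SD.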

[9] = target: T1, Estrogen receptor (Mus musculus); assay: Anti-estrogenic activity as Uterus dry weight (mg)/body weight (g) *100 in mice at 125 ug; format: functional, tissue-based; outline: as §1
[10] = target: T1, Estrogen receptor (Mus musculus); assay: as §2; format: functional, tissue-based; outline: as §3; remark: listed apart in the source
[11] = target: Estrogen receptor (Bos taurus) (UniProt Q9XSB5+P49884); assay: Relative binding affinity for the calf uterine estrogen receptor by 17-beta-[3H]-estradiol displacement.; format: protein assay
Outline: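 Calf uterine cytosol (105000g supernatant, 3 mg/mL protein final) in Tris-EDTA-NaN3 buffer, pH 7.5. Incubated with 5 nM 17β-[3H]estradiol and 10^-9–10^-5 M competitor for 18 h at 4 °C. Dextran-coated charcoal added for 90 min, then supernatant radioactivity counted. Nonspecific binding taken with 5 µM estradiol. RBA = molar ratio of estradiol to competitor at 50% displacement ×100.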

[12] = target: T1, Estrogen receptor (Mus musculus); assay: Percent inhibition of estrone-stimulated uterine growth in mice; format: functional; design: concentration or dose not given beside the values; settings: concentration not given here
Outline: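 Mouse antiuterotrophic test. Immature mice injected sc on three consecutive days with 0.4 µg estrone plus increasing doses per animal of test compound. Dry uterine weight/body weight ×100 determined 24 h after the last injection, 10 animals per group. Inhibition (%) = 100 − [(E_S,T − E_V)/(E_S − E_V)] ×100, where E_S is estrone alone and E_V is vehicle. Significance by Mann-Whitney U-test.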

[13] = target: T1, Estrogen receptor (Mus musculus); assay: as §2; format: functional, tissue-based; outline: as §3; remark: listed apart in the source
[14] = target: T1, Estrogen receptor (Mus musculus); assay: Anti-estrogenic activity as Uterus dry weight (mg)/body weight (g) *100 in mice at 5 ug; format: functional, tissue-based; outline: as §1
[15] = target: T1, Estrogen receptor (Mus musculus); assay: Anti-estrogenic activity as Uterus dry weight (mg)/body weight (g) *100 in mice at 1 ug; format: functional, tissue-based; outline: as §1
MCF7 [16] = assay: Effect on [3H]-thymidine incorporation into estrogen receptor positive MCF-7 human breast carcinoma cells at 10e-7 M (ex 1); format: functional
Outline: (§4)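 MCF-7 cells kept in MEM with 5% charcoal-stripped newborn calf serum for two weeks. About 2×10^4 cells per well plated, then one day later exposed to compound in 0.1% ethanol. Ethanol-only controls. Medium changed on day 4. Three days later cells labelled with 1 µCi [3H]thymidine per well for 2 h. TCA-insoluble radioactivity per dish counted, mean of six dishes ± SD, expressed as % T/C.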

MCF7 [17] = assay: Effect on [3H]-thymidine incorporation into estrogen receptor positive MCF-7 human breast carcinoma cells at 10e-6 M (exp 1); format: functional; outline: as §4
MCF7 [18] = assay: Effect on [3H]thymidine incorporation into estrogen receptor positive MCF-7 human breast carcinoma cells at 10e-7 M (experiment 2); format: functional; outline: as §4
MCF7 [19] = assay: Effect on [3H]thymidine incorporation into estrogen receptor positive MCF-7 human breast carcinoma cells at 10e-6 M (ex 2); format: functional; outline: as §4
MCF7 [20] = assay: Effect on [3H]thymidine incorporation into estrogen receptor positive MCF-7 human breast carcinoma cells at 10e-7 M (ex 2)
MCF7 [21] = assay: Effect on [3H]thymidine incorporation into estrogen receptor positive MCF-7 human breast carcinoma cells at 10e-6 M (ex 2)
MCF7 [22] = assay: Effect on [3H]thymidine incorporation into estrogen receptor positive MCF-7 human breast carcinoma cells at 10e-5 M (ex 1); format: functional; outline: as §4
MDA-MB-231 [23] = assay: Effect on [3H]thymidine incorporation into estrogen receptor negative MDA-MB 231 human breast carcinoma cells at 1*10e-5 M (ex 1); format: functional
MDA-MB-231 [24] = assay: Effect on [3H]thymidine incorporation into estrogen receptor negative MDA-MB 231 human breast carcinoma cells at 5*10e-6 M; format: functional
MDA-MB-231 [25] = assay: Effect on [3H]thymidine incorporation into estrogen receptor negative MDA-MB 231 human breast carcinoma cells at 1*10e-6 M; format: functional
[26] = target: T1, Estrogen receptor (Mus musculus); assay: as §2; format: functional, tissue-based; outline: as §3; remark: listed apart in the source
MCF7 [27] = assay: Effect on [3H]thymidine incorporation into estrogen receptor positive MCF-7 human breast carcinoma cells at 10e-6 M (ex 1); format: functional; outline: as §4
MCF7 [28] = assay: Effect on [3H]thymidine incorporation into estrogen receptor positive MCF-7 human breast carcinoma cells at 10e-7 M (ex 1); format: functional; outline: as §4
[29] = in the assay text read “Estrogenic activity” for “Anti-estrogenic activity”

- relative binding affinity (RBA) [11]: 9
SMILES: Cc1c(-c2ccc(O)cc2)n(-c2ccccc2)c2ccc(O)cc12

- relative binding affinity (RBA) [11]: 3
SMILES: Cc1c(-c2cccc(O)c2)n(Cc2ccccc2)c2ccc(O)cc12

- relative binding affinity (RBA) [11]: 14
SMILES: Cc1c(-c2ccc(O)cc2)n(Cc2ccc(C#N)cc2)c2ccc(O)cc12
- T/C (MCF7 [20]): 17.3 ×10^4 per dish
- T/C (MCF7 [21]): 7.8 ×10^4 per dish
- T/C (MCF7 [22]): 1.3 ×10^4 per dish
- T/C (MDA-MB-231 [23]): 11 ×10^4 per dish
- T/C (MDA-MB-231 [24]): 10.5 ×10^4 per dish
- T/C (MDA-MB-231 [25]): 10.5 ×10^4 per dish

- inhibition [12]: 16% and < 35%
SMILES: CC(=O)Oc1ccc(-c2c(C)c3cc(OC(C)=O)ccc3n2Cc2ccc(C)cc2)cc1
- Activity [2]: 42.5
- Activity [14]: 46.3
- Activity [15]: 49.2
- Activity [3]: 14.4
- Activity [5]: 40
- Activity [6]: 20.3
- Activity [8]: 46.5 and 47.8
- Activity [9]: 36
- Activity [9, 29]: 32.9

- relative binding affinity (RBA) [11]: 2.4
SMILES: Cc1c(-c2ccc(O)cc2)n(C(=O)c2ccccc2)c2ccc(O)cc12

- relative binding affinity (RBA) [11]: 0.55
SMILES: Cc1c(-c2ccc(O)cc2)n(Cc2ccccc2)c2ccccc12

- relative binding affinity (RBA) [11]: 11
SMILES: Cc1ccc(Cn2c(-c3ccc(O)cc3)c(C)c3cc(O)ccc32)cc1

- inhibition [12]: 11%
SMILES: CC(=O)Oc1ccc(-c2c(C)c3ccc(OC(C)=O)cc3n2Cc2ccccc2)cc1
- Activity [2]: 52.1
- Activity [26]: 48.2
- Activity [14]: 50.4
- Activity [15]: 54.2
- Activity [3]: 12.3
- Activity [5]: 32.6
- Activity [6]: 17.1
- Activity [9]: 44.6
- Activity [9, 29]: 32.4
- Activity [10]: 46.5

Further lines, the molecule ahead of its results:

SMILES: CC(=O)Oc1ccc(-c2c(C)c3cc(OC(C)=O)ccc3n2Cc2ccc(C#N)cc2)cc1
- Activity [1]: 34.1
- Activity [2]: 37.9
- Activity [3]: 14
- Activity [4]: 31.5
- Activity [5]: 27.4
- Activity [6]: 15.1
- Activity [7]: 30.4
- Activity [8]: 43.7
- Activity [9]: 30.5
- Activity [9, 29]: 20
- Activity [10]: 48.2

SMILES: Cc1c(-c2ccc(O)cc2)n(CC2CCCCC2)c2ccc(O)cc12
- relative binding affinity (RBA) [11]: 5.2

SMILES: Cc1c(-c2ccc(O)cc2)n(Cc2cccc(Cl)c2)c2ccc(O)cc12
- relative binding affinity (RBA) [11]: 5.1

SMILES: CC(=O)Oc1ccc(-c2c(C)c3cc(OC(C)=O)ccc3n2Cc2ccccc2)cc1
- inhibition [12]: 17% and < 42%
- Activity [13]: 48.2
- Activity [2]: 42.8
- Activity [14]: 48.7
- Activity [15]: 49.9
- Activity [3]: 13.3
- Activity [5]: 38.1
- Activity [6]: 22.6
- Activity [9]: 34.7
- Activity [9, 29]: 30.7
- Activity [10]: 47.4

SMILES: Cc1c(-c2ccc(O)cc2)n(Cc2ccccc2)c2cc(O)ccc12
- relative binding affinity (RBA) [11]: 11

SMILES: Cc1c(-c2ccccc2)n(Cc2ccccc2)c2ccc(O)cc12
- relative binding affinity (RBA) [11]: 2.6

SMILES: Cc1c(-c2ccc(O)cc2)n(Cc2ccccc2Cl)c2ccc(O)cc12
- relative binding affinity (RBA) [11]: 8.7

SMILES: CC/C(=C(\c1ccccc1)c1ccc(OCCN(C)C)cc1)c1ccccc1 [TAMOXIFEN]
- T/C (MCF7 [16]): 4.5 ×10^4 per dish
- T/C (MCF7 [17]): 2.2 ×10^4 per dish
- T/C (MCF7 [18]): 6.7 ×10^4 per dish and 10.8 ×10^4 per dish
- T/C (MCF7 [19]): 5.3 ×10^4 per dish

SMILES: Cc1c(-c2ccc(O)cc2)n(-c2ccccc2)c2cc(O)ccc12
- relative binding affinity (RBA) [11]: 7.5

SMILES: Cc1c(-c2ccc(O)cc2)n(CCc2ccccc2)c2ccc(O)cc12
- relative binding affinity (RBA) [11]: 2

SMILES: Cc1c(-c2ccc(O)cc2)n(Cc2c(Cl)cccc2Cl)c2ccc(O)cc12
- relative binding affinity (RBA) [11]: 3.6

SMILES: Cc1cccc(Cn2c(-c3ccc(O)cc3)c(C)c3cc(O)ccc32)c1
- relative binding affinity (RBA) [11]: 6.6

SMILES: CC(=O)Oc1ccc(-c2c(C)c3ccc(OC(C)=O)cc3n2-c2ccccc2)cc1
- inhibition [12]: 33%
- Activity [2]: 43.5
- Activity [14]: 41
- Activity [15]: 43.2
- Activity [3]: 13.4
- Activity [5]: 34.8
- Activity [6]: 17.8
- Activity [8]: 42
- Activity [9]: 32.4
- Activity [9, 29]: 26.4
- Activity [10]: 42

SMILES: Cc1c(-c2ccc(O)cc2)n(Cc2ccc(O)cc2)c2ccc(O)cc12
- relative binding affinity (RBA) [11]: 8

SMILES: Cc1c(-c2ccc(O)cc2)n(Cc2ccccc2)c2ccc(O)cc12
- T/C (MCF7 [27]): 17.4 ×10^4 per dish
- T/C (MCF7 [28]): 20.3 ×10^4 per dish
- relative binding affinity (RBA) [11]: 16

SMILES: Cc1c(-c2ccc(O)cc2)n(Cc2ccc(Cl)cc2)c2ccc(O)cc12
- relative binding affinity (RBA) [11]: 8

SMILES: COc1ccc(Cn2c(-c3ccc(OC(C)=O)cc3)c(C)c3cc(OC(C)=O)ccc32)cc1
- inhibition [12]: 23%
- Activity [2]: 46.8
- Activity [14]: 47.4
- Activity [15]: 47.1
- Activity [3]: 14.3
- Activity [5]: 45
- Activity [6]: 14.7
- Activity [8]: 47.8
- Activity [9]: 40.1
- Activity [9, 29]: 30.9
- Activity [10]: 52.2
